Laboratory results: ChEMBL document CHEMBL1938353, “Discovery and optimization of aminopyrimidinones as potent and state-dependent Nav1.7 antagonists” (Bioorg Med Chem Lett, 2012)
Values after ≈ are worked out from the molar mass of the structure shown. One block for each compound: values may come before it.

Key:
[1] = Clearance in Sprague-Dawley rat at 0.5 mg/kg, iv; assay type: ADME, organism-based; parameters: dose 0.5 mg/kg, route intravenous; conditions: in vivo
Hepatocyte = assay: Drug metabolism in rat hepatocytes assessed as glucuronide adduct formation at 18.7 mins; assay type: ADME, cell-based; conditions: 0.311667 h
[2] = target: T1, Sodium channel protein type 9 subunit alpha (Homo sapiens, UniProt Q15858); assay: Antagonist activity at non-inactivated human sodium channel Nav1.7 expressed in human HEK293 cells by manual patch-clamp electrophysiological assay; assay type: functional, cell-based
Procedure, shortened: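 Manual electrophysiology on fully noninactivated hNav1.7 with holding voltage set to -140 mV. […] Values are the average of at least two determinations.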

[3] = target: Sodium channel protein type 5 subunit alpha (Homo sapiens, UniProt Q14524); assay: Antagonist activity at partially inactivated human sodium channel Nav1.5 expressed in human HEK293 cells by patch-clamp electrophysiological assay; assay type: functional, cell-based
MDR1 (P-gp) = assay: Apparent permeability across pig LLC-PK1 cells over expressing human MDR1 at 5 uM in presence 0.1 % BSA; assay type: ADME, cell-based, Sus scrofa
Procedure, shortened: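 MDR1-LLC-PK1 pig kidney cells expressing human MDR1. Compound tested at 5 µM with 0.1% BSA. Permeability is the average of the apical-to-basolateral and basolateral-to-apical apparent permeability values.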

[4] = Volume of distribution at steady state in Sprague-Dawley rat at 0.5 mg/kg, iv; assay type: ADME, organism-based; parameters: dose 0.5 mg/kg, route intravenous; conditions: in vivo, read-out: Vdss
[5] = target: T1, Sodium channel protein type 9 subunit alpha; assay: Antagonist activity at 20% inactivated human sodium channel Nav1.7 expressed in human HEK293 cells by manual patch-clamp electrophysiological assay; assay type: functional, cell-based
Procedure, shortened: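 Manual electrophysiology on hNav1.7; holding voltage set, and adjusted as needed during the experiment, to give steady 20% inactivation. […] Values are the average of at least two determinations.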

[6] = Solubility of the compound in 0.01 N HCl; assay type: physicochemical
[7] = Solubility of the compound in phosphate buffer saline; assay type: physicochemical; conditions: phosphate buffered saline
[8] = Solubility of the compound in simulated intestinal fluid; assay type: physicochemical
[9] = target: T1, Sodium channel protein type 9 subunit alpha; assay: Antagonist activity at 20% inactivated human sodium channel Nav1.7 expressed in human HEK293 cells by patch-clamp electrophysiological assay; assay type: functional, cell-based
Procedure, shortened: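 Automated PatchXpress electrophysiology on hNav1.7 channels with an average 20% contribution from inactivated channels. Dose-response curves built from single-concentration tests on many cells. IC50 is the average of at least two determinations.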

[10] = Half life in Sprague-Dawley rat at 0.5 mg/kg, iv; assay type: ADME, organism-based; parameters: dose 0.5 mg/kg, route intravenous; conditions: in vivo
LLC-PK1 = assay: Efflux ratio of permeability from […] side in pig LLC-PK1 cells over expressing human MDR1; assay type: ADME, cell-based, Sus scrofa
Procedure, shortened: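 Pig kidney LLC-PK1 cells expressing human MDR1. Compound tested in the presence of 0.1% BSA. Apparent permeability was measured in both the apical-to-basolateral and basolateral-to-apical directions.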

[11] = target: Voltage-gated inwardly rectifying potassium channel KCNH2 (Homo sapiens, UniProt Q12809); assay: Displacement of dofetilide from human ERG
Liver microsomes [12] = assay: Metabolic stability in human liver microsomes after 15 mins; assay type: ADME, Microsome; conditions: 0.25 h
Liver microsomes [13] = assay: Metabolic stability in rat liver microsomes after 15 mins; assay type: ADME, Microsome; conditions: 0.25 h
[14] = Ratio of drug level in brain to plasma in ip dosed rat; assay type: ADME, organism-based; conditions: brain and plasma, read-out: BPR
Rattus norvegicus [15] = organism: Rattus norvegicus; assay: Toxicity in rat assessed as complete reduction in rearing behavior by open field test; assay type: organism-based; parameters: scale not given: the % may be the effect or the level left; conditions: in vivo
Rattus norvegicus [16] = organism: Rattus norvegicus; assay: Toxicity in rat assessed as reduction in total basic movement by open field test; assay type: organism-based; parameters: scale not given: the % may be the effect or the level left; conditions: in vivo

T1 sequence (Q15858 whole entry): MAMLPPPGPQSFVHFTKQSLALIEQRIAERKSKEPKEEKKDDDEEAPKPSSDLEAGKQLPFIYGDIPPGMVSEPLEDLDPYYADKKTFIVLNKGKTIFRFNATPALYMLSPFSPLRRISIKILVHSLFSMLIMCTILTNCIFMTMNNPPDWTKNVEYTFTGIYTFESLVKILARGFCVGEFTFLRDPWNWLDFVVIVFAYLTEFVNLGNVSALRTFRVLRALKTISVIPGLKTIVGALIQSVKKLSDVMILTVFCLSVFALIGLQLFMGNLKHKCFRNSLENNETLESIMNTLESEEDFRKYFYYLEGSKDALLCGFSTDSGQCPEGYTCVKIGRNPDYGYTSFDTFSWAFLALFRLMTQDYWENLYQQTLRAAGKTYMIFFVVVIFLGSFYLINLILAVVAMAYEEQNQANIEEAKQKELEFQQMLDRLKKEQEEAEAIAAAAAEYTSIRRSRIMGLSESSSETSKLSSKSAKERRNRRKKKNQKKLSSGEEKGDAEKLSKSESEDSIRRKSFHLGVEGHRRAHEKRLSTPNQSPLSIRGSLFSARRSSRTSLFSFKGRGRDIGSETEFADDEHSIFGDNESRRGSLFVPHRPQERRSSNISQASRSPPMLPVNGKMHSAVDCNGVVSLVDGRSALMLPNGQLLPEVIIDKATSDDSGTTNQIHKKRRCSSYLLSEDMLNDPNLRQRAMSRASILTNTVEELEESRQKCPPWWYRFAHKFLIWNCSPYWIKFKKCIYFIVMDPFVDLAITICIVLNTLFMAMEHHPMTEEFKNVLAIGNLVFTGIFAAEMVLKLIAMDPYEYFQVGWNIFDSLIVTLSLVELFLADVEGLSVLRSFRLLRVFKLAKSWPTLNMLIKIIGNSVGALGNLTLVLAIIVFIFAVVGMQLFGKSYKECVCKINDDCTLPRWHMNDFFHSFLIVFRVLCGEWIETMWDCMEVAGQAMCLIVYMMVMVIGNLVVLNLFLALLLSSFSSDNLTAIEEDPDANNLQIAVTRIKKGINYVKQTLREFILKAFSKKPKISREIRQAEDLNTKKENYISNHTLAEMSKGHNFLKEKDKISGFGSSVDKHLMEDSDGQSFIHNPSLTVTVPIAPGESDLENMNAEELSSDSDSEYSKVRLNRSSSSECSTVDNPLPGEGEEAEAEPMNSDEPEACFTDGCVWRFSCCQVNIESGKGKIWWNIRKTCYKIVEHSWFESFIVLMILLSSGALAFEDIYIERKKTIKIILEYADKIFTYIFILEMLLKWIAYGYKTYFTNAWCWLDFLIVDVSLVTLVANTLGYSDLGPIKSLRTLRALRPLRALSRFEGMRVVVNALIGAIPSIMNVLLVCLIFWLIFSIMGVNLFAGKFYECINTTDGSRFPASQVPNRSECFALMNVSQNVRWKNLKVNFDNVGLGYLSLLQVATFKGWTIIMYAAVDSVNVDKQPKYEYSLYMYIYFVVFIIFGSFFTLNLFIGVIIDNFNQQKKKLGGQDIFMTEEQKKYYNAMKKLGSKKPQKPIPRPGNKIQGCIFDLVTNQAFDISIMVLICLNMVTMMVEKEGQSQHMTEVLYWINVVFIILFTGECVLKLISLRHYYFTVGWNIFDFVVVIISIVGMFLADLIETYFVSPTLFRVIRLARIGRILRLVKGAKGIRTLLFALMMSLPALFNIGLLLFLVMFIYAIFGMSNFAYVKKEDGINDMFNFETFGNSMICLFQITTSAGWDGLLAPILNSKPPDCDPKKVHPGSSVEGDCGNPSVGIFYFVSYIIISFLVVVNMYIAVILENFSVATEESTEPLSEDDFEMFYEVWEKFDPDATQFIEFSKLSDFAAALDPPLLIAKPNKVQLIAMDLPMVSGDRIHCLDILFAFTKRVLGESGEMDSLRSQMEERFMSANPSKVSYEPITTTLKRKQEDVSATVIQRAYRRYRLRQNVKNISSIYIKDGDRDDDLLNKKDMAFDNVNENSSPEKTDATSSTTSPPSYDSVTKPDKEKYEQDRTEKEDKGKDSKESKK
Sequence of Sodium channel protein type 5 subunit alpha (Q14524 whole entry): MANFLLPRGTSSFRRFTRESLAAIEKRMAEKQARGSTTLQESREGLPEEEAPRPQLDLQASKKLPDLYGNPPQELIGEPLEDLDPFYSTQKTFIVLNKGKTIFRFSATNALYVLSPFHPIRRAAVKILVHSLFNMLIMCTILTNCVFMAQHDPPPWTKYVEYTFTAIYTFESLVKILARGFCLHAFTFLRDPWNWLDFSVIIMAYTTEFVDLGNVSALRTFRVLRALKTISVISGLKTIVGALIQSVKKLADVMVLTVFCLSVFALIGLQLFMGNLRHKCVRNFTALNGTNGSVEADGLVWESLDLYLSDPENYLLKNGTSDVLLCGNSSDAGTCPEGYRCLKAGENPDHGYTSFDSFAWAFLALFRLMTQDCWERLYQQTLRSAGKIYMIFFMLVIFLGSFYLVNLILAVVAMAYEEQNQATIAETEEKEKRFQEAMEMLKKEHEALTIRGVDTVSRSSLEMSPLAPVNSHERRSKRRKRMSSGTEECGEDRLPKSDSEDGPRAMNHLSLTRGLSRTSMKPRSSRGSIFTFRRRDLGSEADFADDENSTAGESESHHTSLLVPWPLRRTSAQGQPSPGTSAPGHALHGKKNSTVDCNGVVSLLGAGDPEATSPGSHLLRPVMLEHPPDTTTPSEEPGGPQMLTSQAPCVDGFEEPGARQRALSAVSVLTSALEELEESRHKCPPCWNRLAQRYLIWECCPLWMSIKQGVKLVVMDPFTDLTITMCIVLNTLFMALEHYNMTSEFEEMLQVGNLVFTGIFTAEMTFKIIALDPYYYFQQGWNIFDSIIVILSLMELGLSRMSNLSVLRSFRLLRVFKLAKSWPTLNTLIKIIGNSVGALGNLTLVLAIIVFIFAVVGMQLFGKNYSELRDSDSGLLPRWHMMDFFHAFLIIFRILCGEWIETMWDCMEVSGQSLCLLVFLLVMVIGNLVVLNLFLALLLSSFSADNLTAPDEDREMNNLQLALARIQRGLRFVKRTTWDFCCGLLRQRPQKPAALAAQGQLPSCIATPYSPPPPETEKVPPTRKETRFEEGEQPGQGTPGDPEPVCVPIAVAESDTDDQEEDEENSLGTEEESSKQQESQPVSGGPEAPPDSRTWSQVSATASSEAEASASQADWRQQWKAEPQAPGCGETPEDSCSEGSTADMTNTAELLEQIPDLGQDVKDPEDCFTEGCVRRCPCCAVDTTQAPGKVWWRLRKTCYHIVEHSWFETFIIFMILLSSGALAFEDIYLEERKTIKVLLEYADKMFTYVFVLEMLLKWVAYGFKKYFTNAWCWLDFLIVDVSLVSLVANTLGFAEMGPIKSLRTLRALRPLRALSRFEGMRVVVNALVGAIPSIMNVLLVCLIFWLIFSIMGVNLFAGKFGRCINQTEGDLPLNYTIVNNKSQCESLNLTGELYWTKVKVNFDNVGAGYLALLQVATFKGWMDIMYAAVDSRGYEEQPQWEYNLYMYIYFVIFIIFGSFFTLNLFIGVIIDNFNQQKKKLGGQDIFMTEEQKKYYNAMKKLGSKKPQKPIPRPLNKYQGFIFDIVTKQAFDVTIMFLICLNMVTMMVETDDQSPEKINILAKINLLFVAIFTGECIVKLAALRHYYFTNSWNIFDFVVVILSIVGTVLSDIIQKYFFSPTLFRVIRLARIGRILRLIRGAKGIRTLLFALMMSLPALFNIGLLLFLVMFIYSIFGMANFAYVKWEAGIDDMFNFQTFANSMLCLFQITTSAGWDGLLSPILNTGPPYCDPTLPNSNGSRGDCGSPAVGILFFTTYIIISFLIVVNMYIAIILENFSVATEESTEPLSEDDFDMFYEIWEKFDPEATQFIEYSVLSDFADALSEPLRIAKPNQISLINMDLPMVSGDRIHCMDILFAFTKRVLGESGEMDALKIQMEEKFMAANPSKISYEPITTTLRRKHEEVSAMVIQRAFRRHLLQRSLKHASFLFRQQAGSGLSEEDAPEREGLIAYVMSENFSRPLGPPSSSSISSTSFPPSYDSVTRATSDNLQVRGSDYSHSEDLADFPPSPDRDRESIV
Sequence of Voltage-gated inwardly rectifying potassium channel KCNH2 (Q12809 whole entry): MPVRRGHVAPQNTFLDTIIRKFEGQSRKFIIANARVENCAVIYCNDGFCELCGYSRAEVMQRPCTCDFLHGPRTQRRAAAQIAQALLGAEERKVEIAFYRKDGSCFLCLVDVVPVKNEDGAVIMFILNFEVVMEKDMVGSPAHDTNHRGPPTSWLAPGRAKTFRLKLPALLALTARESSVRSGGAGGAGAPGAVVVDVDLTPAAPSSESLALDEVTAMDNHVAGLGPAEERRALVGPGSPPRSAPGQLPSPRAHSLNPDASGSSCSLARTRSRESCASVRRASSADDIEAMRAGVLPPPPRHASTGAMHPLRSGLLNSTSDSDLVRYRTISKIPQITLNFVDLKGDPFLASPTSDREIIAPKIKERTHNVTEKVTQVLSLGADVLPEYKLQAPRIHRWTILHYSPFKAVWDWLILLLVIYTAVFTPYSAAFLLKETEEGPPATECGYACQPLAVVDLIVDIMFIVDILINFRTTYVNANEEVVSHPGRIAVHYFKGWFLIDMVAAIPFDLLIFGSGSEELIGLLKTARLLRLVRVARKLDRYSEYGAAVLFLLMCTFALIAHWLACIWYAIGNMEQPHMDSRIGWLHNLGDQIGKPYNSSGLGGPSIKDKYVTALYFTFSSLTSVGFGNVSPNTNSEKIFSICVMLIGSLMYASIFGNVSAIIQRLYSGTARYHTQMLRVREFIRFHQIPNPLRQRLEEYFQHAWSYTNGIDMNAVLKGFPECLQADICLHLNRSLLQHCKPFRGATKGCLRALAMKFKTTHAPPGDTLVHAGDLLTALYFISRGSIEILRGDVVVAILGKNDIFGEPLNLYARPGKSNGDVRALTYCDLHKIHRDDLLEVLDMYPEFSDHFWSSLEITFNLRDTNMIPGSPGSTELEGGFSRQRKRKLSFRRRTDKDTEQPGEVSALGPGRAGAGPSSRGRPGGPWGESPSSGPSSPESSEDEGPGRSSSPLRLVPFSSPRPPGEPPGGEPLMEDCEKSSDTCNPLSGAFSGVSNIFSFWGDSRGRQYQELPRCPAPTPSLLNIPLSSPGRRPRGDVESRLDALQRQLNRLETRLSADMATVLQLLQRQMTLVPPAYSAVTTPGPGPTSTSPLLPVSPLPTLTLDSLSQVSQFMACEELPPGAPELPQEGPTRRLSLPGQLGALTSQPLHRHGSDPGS

SMILES: CC(C)(C)c1ccc(CSc2nc(N)cc(O)n2)cc1
- clearance [1]: 85 mL/min/kg
- Drug metabolism (Hepatocyte): Active
- IC50 [2]: 2200 nM
- IC50 [3]: 300 nM
- Papp at 5 µM (MDR1 (P-gp)): 27 ×10⁻⁶ cm/s
- Vd [4]: 7.9 L/kg
- IC50 [5]: 340 nM
- solubility [6]: 4 µg/mL (≈ 13.8 µM)
- solubility [7]: 5 µg/mL (≈ 17.3 µM)
- solubility [8]: 67 µg/mL (≈ 232 µM)
- IC50 [9]: 680 nM
- half-life [10]: 2.7 h

SMILES: CCCCCCCSc1nc(N)cc(=O)[nH]1
- clearance [1]: 108 mL/min/kg
- IC50 [2]: 1400 nM
- IC50 [3]: 1200 nM
- Papp at 5 µM (MDR1 (P-gp)): 21 ×10⁻⁶ cm/s
- Vd [4]: 1.3 L/kg
- IC50 [5]: 400 nM
- solubility [6]: 3 µg/mL (≈ 12.4 µM)
- solubility [7]: 2 µg/mL (≈ 8.29 µM)
- solubility [8]: 14 µg/mL (≈ 58 µM)
- IC50 [9]: 940 nM
- Ratio (LLC-PK1): 1.1
- half-life [10]: 0.25 h
- Ki [11]: > 15000 nM

SMILES: N#Cc1ccc(CSc2nc(N)cc(O)n2)cc1
- IC50 [9]: > 30000 nM

SMILES: CC(C)CSc1nc(N)cc(=O)[nH]1
- IC50 [9]: > 30000 nM

SMILES: CC(C)(C)OC(=O)Nc1cc(=O)[nH]c(SCc2ccc(C(C)(C)C)cc2)n1
- IC50 [9]: 7800 nM

SMILES: CC(C)(C)c1ccc(CSc2nc3[nH]cnc3c(=O)[nH]2)cc1
- IC50 [9]: > 30000 nM

SMILES: Cn1c(SCc2ccc(C(C)(C)C)cc2)nc(N)cc1=O
- clearance [1]: 18.3 mL/min/kg
- Kp [14]: 3.3
- IC50 [2]: 500 nM
- IC50 [3]: 200 nM
- Papp at 5 µM (MDR1 (P-gp)): 16 ×10⁻⁶ cm/s
- Vd [4]: 2.6 L/kg
- IC50 [5]: 80 nM
- solubility [6]: 1 µg/mL (≈ 3.3 µM)
- solubility [7]: 10 µg/mL (≈ 33 µM)
- solubility [8]: 14 µg/mL (≈ 46.1 µM)
- IC50 [9]: 420 nM
- Ratio (LLC-PK1): 1
- half-life [10]: 3.9 h
- Activity (Rattus norvegicus [15]): 98%
- Activity (Rattus norvegicus [16]): 81%
- Ki [11]: > 15000 nM

SMILES: COc1cc(N)nc(SCc2ccc(C(C)(C)C)cc2)n1
- IC50 [9]: > 30000 nM

SMILES: Cn1c(N)cc(=O)nc1SCc1ccc(C(C)(C)C)cc1
- IC50 [9]: > 30000 nM

Further lines, results first:

- IC50 [9]: 4700 nM
SMILES: Nc1cc(=O)[nH]c(SCc2ccc(Cl)cc2)n1

- Stability (Liver microsomes [12]): Unstable
- Stability (Liver microsomes [13]): Unstable
- IC50 [9]: 2500 nM
SMILES: CC(C)(C)c1ccc(CSc2nc(NC(=O)C3CC3)cc(=O)[nH]2)cc1

- IC50 [9]: 2200 nM
SMILES: Nc1cc(=O)[nH]c(SCc2ccc(OC(F)(F)F)cc2)n1

- IC50 [9]: > 30000 nM
SMILES: CS(=O)(=O)c1ccc(CSc2nc(N)cc(=O)[nH]2)cc1

- IC50 [9]: > 30000 nM
SMILES: CC(C)(C)c1ccc(CSc2nccc(=O)[nH]2)cc1

- IC50 [9]: > 30000 nM
SMILES: CC(C)(C)c1ccc(CSc2nc(O)cc(=O)[nH]2)cc1

- Stability (Liver microsomes [12]): Unstable
- Stability (Liver microsomes [13]): Unstable
- IC50 [9]: 1200 nM
SMILES: CC(=O)Nc1cc(=O)[nH]c(SCc2ccc(C(C)(C)C)cc2)n1

- IC50 [9]: > 30000 nM
SMILES: CC(C)(C)c1ccc(CSc2nc(NS(C)(=O)=O)cc(=O)[nH]2)cc1

- IC50 [9]: 4300 nM
SMILES: CC(C)(C)c1ccc(CSc2nc(N)c(Cl)c(=O)[nH]2)cc1

- IC50 [9]: > 30000 nM
SMILES: CC(C)(C)c1ccc(CSc2nc(N)c(N)c(=O)[nH]2)cc1
